Measurements taken from ChEMBL document CHEMBL1152759, “Design, synthesis, and biological evaluation of novel quinoline derivatives as HIV-1 Tat-TAR interaction inhibitors” (Bioorg Med Chem, 2009).
pEC50: −log10 of the molar value.

Tests used:
[1] = tested on: Simian immunodeficiency virus; experiment: Antiviral activity against SIV in human CEM cells assessed as protection against virus-induced cytopathogenicity; format: functional, organism-based; conditions: CCRF-CEM
Summary of the method: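 SIV syncytium assay: CEM174 cells at 2 × 10^5 cells/ml infected with 100 TCID50 SIV per well, given dilutions of compound; 5 days at 37 °C, 5% CO2, humidified air. Giant (syncytium) cell formation scored microscopically. EC50 = concentration protecting cells from SIV cytopathogenicity by 50%.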

[2] = Cytotoxicity against human CEM cells; format: cell-based; conditions: CEM (CCRF-CEM) cells, read-out: TC50 (the source's name)
Summary of the method: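 Uninfected CEM cells exposed to compound dilutions; TC50 is the concentration giving 50% inhibition of cell proliferation.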

[3] = Selectivity index, ratio of TC50 for human CEM cells to EC50 for SIV in human CEM cells
Nucleic Acid = experiment: Inhibition of HIV1 Tat-TAR RNA interaction-mediated transactivation in human 293T cells assessed as CAT gene expression at 30 uM after 24 hrs by ELISA; values are per cent of control; conditions: Human immunodeficiency virus 1

| SMILES | pEC50 [1] | CC50 [2] | Ratio [3] | level, % of control (Nucleic Acid) |
| --- | --- | --- | --- | --- |
| COC(=O)[C@H](CO)NC(=O)c1cnc2c(Cl)cccc2c1Cl | 5.17 | > 100 µM | >15 | – |
| CCOC(=O)[C@H](CO)NC(=O)c1cnc2ccccc2c1Cl | 5.33 | > 100 µM | >21 | – |
| COC(=O)[C@H](CC(C)C)NC(=O)c1cnc2ccccc2c1Cl | 5.03 | 49.1 µM | 5.2 | – |
| O=C(NCCO)c1cn(Cc2ccccc2)c2ccccc2c1=O | 5.22 | > 100 µM | >16 | 63.9% |
| O=C(NCCO)c1cnc2ccccc2c1Cl | 5.57 | > 100 µM | >37 | – |
| O=C(NCCO)c1c[nH]c2ccccc2c1=O | 5.43 | > 100 µM | >27 | – |
| Cn1cc(C(=O)NCCO)c(=O)c2ccccc21 | 5.06 | > 100 µM | >11 | 44.2% |
| COC(=O)[C@H](CO)NC(=O)c1cnc2ccc(F)cc2c1Cl | 5.24 | > 100 µM | >17 | – |
| COC(=O)[C@@H](NC(=O)c1cnc2cc(C)ccc2c1Cl)[C@@H](C)O | 4.89 | > 100 µM | >14 | 92.7% |
| CC[C@H](C)[C@H](NC(=O)c1cnc2ccccc2c1Cl)C(=O)OC | 5.89 | 23.3 µM | 17 | – |
| O=C(NCCO)c1c[nH]c2ccc(Oc3ccccc3)cc2c1=O | 5.31 | > 100 µM | >20 | – |
| COC(=O)[C@H](Cc1ccccc1)NC(=O)c1cnc2ccccc2c1Cl | 5.10 | > 100 µM | >13 | – |
| O=C(NCCO)c1cn(CCO)c2ccccc2c1=O | 5.14 | > 100 µM | >13 | – |
| CC(C)C[C@@H](CO)NC(=O)c1cnc2ccccc2c1Cl | 5.10 | > 100 µM | >12 | 71.9% |
| O=C(NCCO)c1cn(Cc2ccc(F)cc2)c2ccccc2c1=O | 5.16 | > 100 µM | >14 | – |
| COC(=O)[C@H](C)NC(=O)c1cnc2ccccc2c1Cl | 5.24 | 81.3 µM | 14 | – |
| COC(=O)CNC(=O)c1cnc2ccccc2c1Cl | 5.27 | > 100 µM | >18 | 79% |

| SMILES | pEC50 [1] | CC50 [2] | Ratio [3] | level, % of control (Nucleic Acid) |
| --- | --- | --- | --- | --- |
| COC(=O)[C@H](CO)NC(=O)c1cnc2ccccc2c1Cl | 5.96 | > 100 µM | >90 | 59.6% |
| COC(=O)[C@H](CO)NC(=O)c1cnc2c(F)cc(F)cc2c1Cl | 5.06 | > 100 µM | >11 | – |
| COC(=O)[C@@H](NC(=O)c1cnc2ccccc2c1Cl)C(C)C | 5.25 | 17.6 µM | 3.1 | – |
| O=C(N[C@H](CO)Cc1ccccc1)c1cnc2ccccc2c1Cl | 5.40 | > 100 µM | >25 | – |
| O=C(NCCO)c1c[nH]c2ccc(Cl)cc2c1=O | 5.29 | > 100 µM | >19 | – |
| COC(=O)[C@H](CO)NC(=O)c1cnc2cc(C)ccc2c1Cl | 5.33 | 59.6 µM | 13 | 53.3% |
| C[C@@H](CO)NC(=O)c1cnc2ccccc2c1Cl | 5.15 | > 100 µM | >14 | – |
| COC(=O)[C@H](CO)NC(=O)c1cnc2ccc(C)cc2c1Cl | 4.94 | > 100 µM | >8.6 | – |
| COC(=O)[C@H](CSC)NC(=O)c1cnc2ccccc2c1Cl | 5.54 | 68.4 µM | 22 | – |
| COC(=O)[C@H](Cc1c[nH]c2ccccc12)NC(=O)c1cnc2ccccc2c1Cl | 5.00 | > 100 µM | >19 | – |
| COC(=O)[C@H](CO)NC(=O)c1cnc2c(C)cccc2c1Cl | 5.55 | > 100 µM | >36 | – |
| COC(=O)C[C@H](NC(=O)c1cnc2ccccc2c1Cl)C(=O)OC | – | – | – | 58.7% |
| O=C(NCCCO)c1cnc2ccccc2c1Cl | 5.18 | > 100 µM | >15 | – |
| COC(=O)[C@H](CO)NC(=O)c1cnc2cc(Cl)ccc2c1Cl | 5.09 | > 100 µM | >12 | – |
| COC(=O)[C@H](CO)NC(=O)c1cnc2ccc(Cl)cc2c1Cl | 4.92 | > 100 µM | >8.3 | – |
| COC(=O)[C@@H](NC(=O)c1cnc2ccccc2c1Cl)[C@@H](C)O | 5.15 | > 100 µM | >14 | 82.4% |
